Source: ChEMBL document CHEMBL5058577, “EUbOPEN Chemogenomics Library 2 (Multiplex)” (2022)

Test system: U2OS
Assay: Multiplex assay against U2OS
Type: toxicity, cell-based
Details: human
Summary of the method: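 At seeding, live cells were stained with Hoechst33342, BioTracker Green Microtubule Cytoskeleton Dye, MitoTracker Red and Annexin V Alexa Fluor 680. After compound addition they were imaged on a CQ1 microscope at 37°C and 5% CO2, and CellPathfinder machine-learning gating sorted them into Hoechst high-intensity objects or normal cells, with normal cells further split into healthy, pyknosed or fragmented nuclei and pyknosed cells into mitotic or apoptotic. Tubulin, mitochondrial-mass and membrane-permeability phenotypes are given as per cents of cells with healthy nuclei.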

[1] = 12 h, 1 µM, compound concentration 1 uM, replicate 1
[2] = 12 h, 1 µM, compound concentration 1 uM, replicate 2
[3] = 12 h, 10 µM, compound concentration 10 uM, replicate 1
[4] = 12 h, 10 µM, compound concentration 10 uM, replicate 2
[5] = 24 h, 1 µM, compound concentration 1 uM, replicate 1
[6] = 24 h, 1 µM, compound concentration 1 uM, replicate 2
[7] = 24 h, 10 µM, compound concentration 10 uM, replicate 1
[8] = 24 h, 10 µM, compound concentration 10 uM, replicate 2
[9] = 48 h, 1 µM, compound concentration 1 uM, replicate 1
[10] = 48 h, 1 µM, compound concentration 1 uM, replicate 2
[11] = 48 h, 10 µM, compound concentration 10 uM, replicate 1
[12] = 48 h, 10 µM, compound concentration 10 uM, replicate 2

SMILES: C[C@H](N)COC(=O)[C@@H](CCCCN)NC(=O)Cc1c(-c2ccc3ccccc3c2)[nH]c2c1ccc1ccccc12
- Population Apoptotic (%) [1]: 73%
- Population Fragmented Nuclei (%) [1]: 26%
- Population Healthy Nuclei (%) [1]: 66%
- Population Hoechst High Intensity Objects (%) [1]: 3%
- Population Membrane Permeable-Phenotype (%) [1]: 6%
- Population Mitochondria Different-Phenotype (%) [1]: 3%
- Population Mitotic Cells (%) [1]: 26%
- Population Normal (%) [1]: 96%
- Population Pyknosed Nuclei (%) [1]: 6%
- Population Tubulin-Different-Phenotype (%) [1]: 3%
- Total Cell Count [1]: 244
- Population Apoptotic (%) [2]: 75%
- Population Fragmented Nuclei (%) [2]: 14%
- Population Healthy Nuclei (%) [2]: 78%
- Population Hoechst High Intensity Objects (%) [2]: 0%
- Population Membrane Permeable-Phenotype (%) [2]: 4%
- Population Mitochondria Different-Phenotype (%) [2]: 2%
- Population Mitotic Cells (%) [2]: 25%
- Population Normal (%) [2]: 99%
- Population Tubulin-Different-Phenotype (%) [2]: 4%
- Total Cell Count [2]: 128
- Population Apoptotic (%) [3]: 78%
- Population Fragmented Nuclei (%) [3]: 23%
- Population Healthy Nuclei (%) [3]: 69%
- Population Hoechst High Intensity Objects (%) [3]: 2%
- Population Membrane Permeable-Phenotype (%) [3]: 5%
- Population Mitochondria Different-Phenotype (%) [3]: 1%
- Population Mitotic Cells (%) [3]: 21%
- Population Normal (%) [3]: 97%
- Population Pyknosed Nuclei (%) [3]: 7%
- Population Tubulin-Different-Phenotype (%) [3]: 3%
- Total Cell Count [3]: 279
- Population Apoptotic (%) [4]: 50%
- Population Fragmented Nuclei (%) [4]: 24%
- Population Healthy Nuclei (%) [4]: 73%
- Population Hoechst High Intensity Objects (%) [4]: 0%
- Population Membrane Permeable-Phenotype (%) [4]: 17%
- Population Mitochondria Different-Phenotype (%) [4]: 3%
- Population Mitotic Cells (%) [4]: 50%
- Population Normal (%) [4]: 100%
- Population Pyknosed Nuclei (%) [4]: 1%
- Population Tubulin-Different-Phenotype (%) [4]: 5%
- Total Cell Count [4]: 106
- Population Apoptotic (%) [5]: 83%
- Population Fragmented Nuclei (%) [5]: 22%
- Population Healthy Nuclei (%) [5]: 68%
- Population Hoechst High Intensity Objects (%) [5]: 2%
- Population Membrane Permeable-Phenotype (%) [5]: 3%
- Population Mitochondria Different-Phenotype (%) [5]: 1%
- Population Mitotic Cells (%) [5]: 16%
- Population Normal (%) [5]: 97%
- Population Pyknosed Nuclei (%) [5]: 8%
- Population Tubulin-Different-Phenotype (%) [5]: 2%
- Total Cell Count [5]: 292
- Population Apoptotic (%) [6]: 90%
- Population Fragmented Nuclei (%) [6]: 16%
- Population Healthy Nuclei (%) [6]: 77%
- Population Hoechst High Intensity Objects (%) [6]: 1%
- Population Membrane Permeable-Phenotype (%) [6]: 6%
- Population Mitotic Cells (%) [6]: 10%
- Population Normal (%) [6]: 98%
- Population Pyknosed Nuclei (%) [6]: 5%
- Population Tubulin-Different-Phenotype (%) [6]: 3%
- Total Cell Count [6]: 170
- Population Apoptotic (%) [7]: 81%
- Population Fragmented Nuclei (%) [7]: 19%
- Population Healthy Nuclei (%) [7]: 73%
- Population Hoechst High Intensity Objects (%) [7]: 2%
- Population Membrane Permeable-Phenotype (%) [7]: 5%
- Population Mitochondria Different-Phenotype (%) [7]: 1%
- Population Mitotic Cells (%) [7]: 18%
- Population Normal (%) [7]: 97%
- Population Pyknosed Nuclei (%) [7]: 6%
- Population Tubulin-Different-Phenotype (%) [7]: 2%
- Total Cell Count [7]: 337
- Population Apoptotic (%) [8]: 100%
- Population Fragmented Nuclei (%) [8]: 17%
- Population Healthy Nuclei (%) [8]: 79%
- Population Membrane Permeable-Phenotype (%) [8]: 11%
- Population Mitochondria Different-Phenotype (%) [8]: 3%
- Population Mitotic Cells (%) [8]: 0%
- Population Pyknosed Nuclei (%) [8]: 2%
- Population Tubulin-Different-Phenotype (%) [8]: 6%
- Total Cell Count [8]: 142
- Population Apoptotic (%) [9]: 79%
- Population Fragmented Nuclei (%) [9]: 16%
- Population Healthy Nuclei (%) [9]: 78%
- Population Hoechst High Intensity Objects (%) [9]: 1%
- Population Membrane Permeable-Phenotype (%) [9]: 2%
- Population Mitochondria Different-Phenotype (%) [9]: 2%
- Population Mitotic Cells (%) [9]: 20%
- Population Normal (%) [9]: 98%
- Population Pyknosed Nuclei (%) [9]: 5%
- Population Tubulin-Different-Phenotype (%) [9]: 2%
- Total Cell Count [9]: 440
- Population Apoptotic (%) [10]: 73%
- Population Fragmented Nuclei (%) [10]: 17%
- Population Healthy Nuclei (%) [10]: 73%
- Population Hoechst High Intensity Objects (%) [10]: 2%
- Population Membrane Permeable-Phenotype (%) [10]: 3%
- Population Mitochondria Different-Phenotype (%) [10]: 4%
- Population Mitotic Cells (%) [10]: 26%
- Population Normal (%) [10]: 97%
- Population Pyknosed Nuclei (%) [10]: 8%
- Population Tubulin-Different-Phenotype (%) [10]: 1%
- Total Cell Count [10]: 231
- Population Apoptotic (%) [11]: 90%
- Population Fragmented Nuclei (%) [11]: 14%
- Population Healthy Nuclei (%) [11]: 74%
- Population Hoechst High Intensity Objects (%) [11]: 4%
- Population Membrane Permeable-Phenotype (%) [11]: 6%
- Population Mitochondria Different-Phenotype (%) [11]: 1%
- Population Mitotic Cells (%) [11]: 9%
- Population Normal (%) [11]: 95%
- Population Pyknosed Nuclei (%) [11]: 10%
- Population Tubulin-Different-Phenotype (%) [11]: 2%
- Total Cell Count [11]: 505
- Population Fragmented Nuclei (%) [12]: 16%
- Population Healthy Nuclei (%) [12]: 77%
- Population Membrane Permeable-Phenotype (%) [12]: 16%
- Population Mitochondria Different-Phenotype (%) [12]: 2%
- Population Mitotic Cells (%) [12]: 10%
- Population Pyknosed Nuclei (%) [12]: 5%
- Population Tubulin-Different-Phenotype (%) [12]: 6%
- Total Cell Count [12]: 184
